Assay results: ChEMBL document CHEMBL4706571, “Structure-activity relationship study of tryptophan-based butyrylcholinesterase inhibitors” (Eur J Med Chem, 2020)
Calls of active or inactive are those of the source.

Legend:
Cholinesterase = Cholinesterase (Homo sapiens, UniProt P06276); test: Inhibition of human BChE using butyrylthiocholineiodide as substrate measured for 5 mins by Ellman's method
How it was run: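 Human BChE at about 1 nM was preincubated for 5 min at 20 °C with compound and Ellman's reagent in 0.1 M phosphate buffer, pH 8.0, with 1% final DMSO. The reaction was started with butyrylthiocholine iodide and A412 read for 1 min from initial rates. Activity was corrected by an enzyme-free buffer blank. IC50 was fitted from at least seven concentrations.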

Acetylcholinesterase = Acetylcholinesterase (Homo sapiens, UniProt P22303); test: Inhibition of human AChE using acetylthiocholine iodide as substrate measured for 5 mins by Ellman's method
How it was run: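 Human AChE at about 50 pM was preincubated for 5 min at 20 °C with compound (DMSO stock) and Ellman's reagent in 0.1 M phosphate buffer, pH 8.0, with 1% final DMSO. Acetylthiocholine iodide was then added and A412 followed for 1 min. Residual activity = (vi − b)/(vo − b), with b a blank lacking enzyme. IC50 used at least seven concentrations.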

Mus musculus [1] = test: Cognitive enhancing effect in intraperitoneally dosed C57BL/6J mouse model of scopolamine-induced memory impairment assessed as enhancement of learning abilities and working memory by measuring escape latency time to reach target in acquisition phase measured on day 5 by Barnes maze test; assay type: functional, organism-based
How it was run: (§1)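 C57BL/6J mice, Barnes maze: scopolamine 1 mg/kg s.c. 30 min before first daily trial; compound in 1% Tween 80 i.p. 60 min before, daily during 4-day acquisition (four trials/day, 15-min intervals). Drug-off probe day 5 (short-term) and day 12 (long-term): escape box removed, 90 s exploration, latency to former box location and primary errors recorded. n = 7–9; one-way ANOVA, Dunnett's.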

Mus musculus [2] = test: Anti-amnesic activity in CD-1 mouse model of scopolamine-induced memory impairment assessed as step-through latency time to enter dark compartment in retention trail on day 2 at 10 to 30 mg/kg, ip administered 60 mins before trail by passive avoidance test; assay type: functional, organism-based; conditions: dose 10-30 mg/kg
How it was run: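 CD-1 mice, passive avoidance: scopolamine 1 mg/kg s.c. in 0.9% saline 30 min before trial; test article suspended in 1% Tween 80, i.p. 60 min before trial (controls 1% Tween 80 i.p.). Acquisition trial: 30 s in lit compartment, gate opened, step-through latency to dark chamber recorded; retention trial 24 h later. n = 8–9.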

Mus musculus [3] = test: Cognitive enhancing effect in C57BL/6J mouse model of scopolamine-induced memory impairment model assessed as escape latency time at 10 to 30 mg/kg, ip administered for 7 days and 60 mins before trail by Morris water maze test relative to control; assay type: functional, organism-based; conditions: dose 10-30 mg/kg, time 7.0 day
Mus musculus [4] = test: Cognitive enhancing effect in intraperitoneally dosed C57BL/6J mouse model of scopolamine-induced memory impairment assessed as enhancement of short-term memory retrieval by measuring latency time to find former escape box location in acquisition phase measured on day 5 by Barnes maze test; assay type: functional, organism-based; how it was run: as §1
Mus musculus [5] = test: Cognitive enhancing effect in intraperitoneally dosed C57BL/6J mouse model of scopolamine-induced memory impairment assessed as enhancement of long-term memory retrieval by measuring latency time to find former escape box location in acquisition phase measured on day 12 by Barnes maze test; assay type: functional, organism-based; how it was run: as §1
[6] = Neurotoxicity in mouse assessed as effect in locomotor activity at 30 mg/kg, ip measured up to 60 mins by rotarod test; assay type: toxicity, organism-based; conditions: in vivo, 1 h
How it was run: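 Mice trained 3 consecutive days on rotarod (2 cm rod, 18 rpm); 24 h later dosed i.p. with 30 mg/kg in 1% Tween 80 or vehicle, tested after 60 min at 6, 18 and 24 rpm. Motor impairment defined as failure to stay on for 60 s; expressed as mean time on rod.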

Sequence of Cholinesterase (P06276 whole entry): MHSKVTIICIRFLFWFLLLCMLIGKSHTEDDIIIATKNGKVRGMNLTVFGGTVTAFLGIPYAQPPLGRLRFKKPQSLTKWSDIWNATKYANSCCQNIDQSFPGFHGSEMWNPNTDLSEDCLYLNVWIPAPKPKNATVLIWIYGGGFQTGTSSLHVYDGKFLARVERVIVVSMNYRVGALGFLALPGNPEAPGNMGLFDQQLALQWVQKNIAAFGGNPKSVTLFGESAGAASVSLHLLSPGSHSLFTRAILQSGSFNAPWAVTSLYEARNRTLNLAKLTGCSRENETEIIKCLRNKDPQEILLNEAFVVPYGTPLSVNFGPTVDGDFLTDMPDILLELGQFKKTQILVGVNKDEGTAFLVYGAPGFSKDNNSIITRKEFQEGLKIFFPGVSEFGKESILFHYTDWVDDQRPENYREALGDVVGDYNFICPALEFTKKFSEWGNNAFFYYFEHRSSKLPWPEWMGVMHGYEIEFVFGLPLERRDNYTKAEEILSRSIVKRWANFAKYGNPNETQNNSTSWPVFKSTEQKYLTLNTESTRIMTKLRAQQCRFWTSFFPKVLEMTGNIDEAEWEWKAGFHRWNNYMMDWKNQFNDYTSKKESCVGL
Sequence of Acetylcholinesterase (P22303 whole entry): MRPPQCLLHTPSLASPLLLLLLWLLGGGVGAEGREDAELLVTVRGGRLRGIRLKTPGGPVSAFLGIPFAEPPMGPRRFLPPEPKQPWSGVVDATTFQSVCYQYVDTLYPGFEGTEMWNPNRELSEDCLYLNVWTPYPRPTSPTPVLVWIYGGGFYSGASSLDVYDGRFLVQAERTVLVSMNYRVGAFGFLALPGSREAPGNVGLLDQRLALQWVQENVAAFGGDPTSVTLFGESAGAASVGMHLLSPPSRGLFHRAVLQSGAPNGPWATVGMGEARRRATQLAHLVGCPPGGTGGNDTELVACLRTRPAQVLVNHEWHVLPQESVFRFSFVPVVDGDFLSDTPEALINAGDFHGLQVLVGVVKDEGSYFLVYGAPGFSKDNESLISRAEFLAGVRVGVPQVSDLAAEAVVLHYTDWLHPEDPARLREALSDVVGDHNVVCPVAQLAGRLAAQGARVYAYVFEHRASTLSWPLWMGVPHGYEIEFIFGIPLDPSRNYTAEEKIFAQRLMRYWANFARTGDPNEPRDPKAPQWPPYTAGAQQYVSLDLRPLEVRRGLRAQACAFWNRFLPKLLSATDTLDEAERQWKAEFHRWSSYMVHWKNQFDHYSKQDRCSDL

| SMILES | IC50 (Cholinesterase) [µM] | further results |
| --- | --- | --- |
| CCCCN[C@@H](CC(C)C)C(=O)NCCC1CCCCCC1 | 36.3 | – |
| CCCCN[C@@H](Cc1c[nH]c2ccccc12)C(=O)NCCC1CCN(CC2CCN(C)CC2)CC1 | 6.6 | IC50 (Acetylcholinesterase): 29.7 µM |
| CCCCN[C@@H](Cc1c[nH]c2ccccc12)C(=O)NCCC1CCCN(Cc2ccccc2)CC1 (mixture of isomers) | 0.0028 | IC50 (Acetylcholinesterase): 16 µM |
| CCCCN[C@@H](Cc1c[nH]c2ccccc12)C(=O)NCCC1CCCC(c2ccccc2)C1 (mixture of isomers) | 0.0066 | – |
| CCCCN[C@@H](Cc1c[nH]c2ccccc12)C(=O)NCCC1CCN(Cc2ccccc2)CC1 | 0.002 | IC50 (Acetylcholinesterase): 25.4 µM |
| CCCCN[C@@H](Cc1c[nH]c2ccccc12)C(=O)NCCC1CCCCCC1 | 0.022 | Activity (Mus musculus [1]): inactive; Activity (Mus musculus [2]): inactive; Activity (Mus musculus [3]): inactive; Activity (Mus musculus [4]): inactive; Activity (Mus musculus [5]): Active; Activity [6]: Non-Toxic |
| CCCCN(CCCC)[C@@H](Cc1c[nH]c2ccccc12)C(=O)N1CCC(Cc2ccccc2)CC1 | 0.076 | – |
| CCCCN[C@@H](Cc1c[nH]c2ccccc12)C(=O)NCCC1CCN(c2ccccc2)CC1 | 0.0056 | – |
| CCCCN[C@@H](Cc1c[nH]c2ccccc12)C(=O)NCCC1CCCN(Cc2ccc(OC)cc2)CC1 (mixture of isomers) | 0.1 | – |
| CCCCN[C@@H](Cc1c[nH]c2ccccc12)C(=O)N1CCCC1c1ccccc1 (stereo partly drawn) | 0.99 | – |
| CCCCN[C@@H](Cc1c[nH]c2ccccc12)C(=O)NCCC1CCCN(Cc2c(F)c(F)cc(F)c2F)CC1 (mixture of isomers) | 0.0059 | – |
| CCCCN[C@@H](Cc1c[nH]c2ccccc12)C(=O)NCCC1CCN(CCc2ccccc2)CC1 | 0.0038 | – |
| CCCCN[C@@H](Cc1ccccc1)C(=O)NCCC1CCCCCC1 | 0.609 | – |
| CCCCN[C@@H](Cc1c[nH]c2ccccc12)C(=O)NCCC1CCCN(Cc2ccccc2)C1 (mixture of isomers) | 0.009 | – |
